Bioassay records: PubChem BioAssay, The Scripps Research Institute Molecular Screening Center
NPY-Y2 antag = NPY-Y2 receptor antagonists, primary screen, cell-based | Neuropeptide Y receptor type 2 (Homo sapiens), P49146 | hit rate 0.99% among 140,000 | NPY-Y2 expressing cells, antagonist mode | inhibition, % at 2.7 µM | AID 793, 2007; in the data active = inhibition above about 17%;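 also: 0% = vehicle with agonist challenge and 100% = reference antagonist with challenge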
Target sequence (P49146 whole entry, looked up): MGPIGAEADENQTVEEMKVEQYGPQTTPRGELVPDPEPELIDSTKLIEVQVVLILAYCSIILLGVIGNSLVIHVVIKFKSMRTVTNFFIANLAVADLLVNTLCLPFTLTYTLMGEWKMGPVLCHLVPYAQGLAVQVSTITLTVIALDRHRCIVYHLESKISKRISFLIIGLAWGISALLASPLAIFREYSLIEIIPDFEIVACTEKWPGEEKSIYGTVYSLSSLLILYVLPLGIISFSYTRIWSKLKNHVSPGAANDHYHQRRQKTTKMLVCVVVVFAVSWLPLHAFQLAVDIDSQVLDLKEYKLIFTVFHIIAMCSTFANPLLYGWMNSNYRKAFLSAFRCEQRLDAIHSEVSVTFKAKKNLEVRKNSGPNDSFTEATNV
NPY1 pot ag = NPY-Y1 receptor potentiators or agonists, primary screen, cell-based. hit rate 0.37% among 220,000. activation, % at 3.6 µM. NPY-Y1 expressing cells, potentiator/agonist activation. AID 1304, 2008; in the data active = activation above about 33%, passing the limit was not always enough;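 also: cells stimulated with NPY at EC10 then isoproterenol at EC100; 0% = low agonist plus stimulus and 100% = saturating agonist plus stimulus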
NPY2 pot ag = NPY-Y2 potentiators or agonists, primary screen, cell-based | activation, % at 3.6 µM | AID 1359, 2008 | cells expressing NPY-Y2, potentiator/agonist read-out | hit rate 0.45% among 220,000 | Neuropeptide Y receptor type 2 (Homo sapiens), P49146; in the data active = activation above about 27%;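 also: cells stimulated with NPY near EC25 plus isoproterenol at EC100; 0% = vehicle plus submaximal agonist and 100% = vehicle plus saturating agonist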
NPY Y1 blocker = NPY-Y1 receptor antagonists, primary screen, cell-based; inhibition, % at 3.6 µM; hit rate 1% among 200,000; HEK293-CNG Y1 cells, membrane potential fluorescence; NPY at EC95, then isoproterenol; Neuropeptide Y receptor type 1 (Homo sapiens), P25929; AID 1040, 2008;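 active = inhibition above the campaign mean inhibition of all tested compounds plus 3 SD, cut at about 20% in these data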;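 also: 0% = DMSO wells given NPY plus isoproterenol and 100% = isoproterenol alone without NPY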
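Test system: HEK293 cells co-expressing NPY Y1 receptor and cyclic-nucleotide gated channel; Also added: NPY (25 nM), isoproterenol (1 µM), Ro 20-1724 (25 µM); Compound dosing: one concentration, 3.6 µM, in 0.4% DMSO; Timing: dye 3 h, compound 60 min room temperature, stimulation 45 min; Technique: Membrane-potential fluorescent dye readout.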
* hit, by the source's call. Hits are enriched below; roughly 1.8% of the tested compounds scored in any of these assays.

`COc1ccc2c(CN3CC=C(c4ccccc4)CC3)cc(=O)oc2c1` gave NPY1 pot ag -12, NPY2 pot ag -9 and NPY Y1 blocker 3.
`CN1CCC(N(C)c2nc(-c3ccc([N+](=O)[O-])cc3)nc3ccccc23)CC1` gave NPY-Y2 antag 1, NPY1 pot ag 25, NPY2 pot ag 11 and NPY Y1 blocker 1.
`CC(=O)Nc1ccccc1C(=O)OCC(=O)c1ccc2c(c1)OCCO2` gave NPY-Y2 antag 2, NPY1 pot ag 6, NPY2 pot ag 10 and NPY Y1 blocker -4.
For COC(=O)[C@H]1C[C@@H]1[C@H](NP(=O)(c1ccccc1)c1ccccc1)c1ccccc1 the results were NPY-Y2 antag 19*, NPY1 pot ag -36, NPY2 pot ag -13 and NPY Y1 blocker 40*.
For Cc1ccc(OP(=O)(O)Oc2ccc(C)cc2)cc1 the results were NPY-Y2 antag 12, NPY1 pot ag -17, NPY2 pot ag -13 and NPY Y1 blocker 26*.
For CC(C)(C)NCC(O)c1cc(Cl)c(N)c(Cl)c1 (stereo unspecified) the results were NPY-Y2 antag 1, NPY1 pot ag 97*, NPY2 pot ag 88* and NPY Y1 blocker -11.
Screening Cn1c(O)c(C=NCCN2CCN(C(=O)c3ccccc3)CC2)c(=O)n(C)c1=O returned NPY-Y2 antag -3, NPY1 pot ag -7, NPY2 pot ag 6 and NPY Y1 blocker 0.
Screening CCN1CCN(Cc2ccc(C)cc2)CC1 returned NPY-Y2 antag 0, NPY1 pot ag 5, NPY2 pot ag -12 and NPY Y1 blocker 9.
Screening CC(=O)NC1CC2CCCC(C1)N2 (stereo unspecified) returned NPY-Y2 antag 1, NPY1 pot ag 10, NPY2 pot ag 9 and NPY Y1 blocker 3.
O=P1(Nc2cccnc2)COc2ccccc2OC1 was read as NPY-Y2 antag 1, NPY1 pot ag 1, NPY2 pot ag -9 and NPY Y1 blocker 4.
Screening CC(Oc1ccc(-c2ccccc2)cc1)C(=O)O (stereo unspecified) returned NPY-Y2 antag 5, NPY1 pot ag 2, NPY2 pot ag -28 and NPY Y1 blocker 25*.
Screening Cc1ccsc1C(=O)C1CCCN(Cc2ccccc2O)C1 (stereo unspecified) returned NPY1 pot ag -6, NPY2 pot ag -8 and NPY Y1 blocker 10.
C/C(=N/OC(=O)N(C)C)c1ncc(C(F)(F)F)cc1N1CCOCC1 was read as NPY-Y2 antag -3, NPY1 pot ag -9, NPY2 pot ag -5 and NPY Y1 blocker -2.
Cc1cc(OC(=O)CCNC(=O)OC(C)(C)C)c2c3c(c(=O)oc2c1)CCC3 was read as NPY-Y2 antag -4, NPY1 pot ag -13, NPY2 pot ag 68* and NPY Y1 blocker 1.
`CCN(CCNc1ccc([N+](=O)[O-])c2cccnc12)S(=O)(=O)c1ccccc1` gave NPY-Y2 antag 6, NPY1 pot ag 61*, NPY2 pot ag 70* and NPY Y1 blocker -5.
For Oc1cccc2nc3ccccc3nc12 the results were NPY1 pot ag 10 and NPY2 pot ag -4.
Screening CC(CCc1ccccc1)NC(C)C(O)c1ccc(O)cc1 (stereo unspecified) returned NPY-Y2 antag 4, NPY1 pot ag 92*, NPY2 pot ag 86* and NPY Y1 blocker -9.
For C[C@@H]1O[C@@H](O[C@H]2C[C@@H](O)[C@]3(CO)[C@H]4[C@H](O)C[C@]5(C)[C@@H](C6=CC(=O)OC6)CC[C@]5(O)[C@@H]4CC[C@]3(O)C2)[C@H](O)[C@H](O)[C@H]1O the results were NPY-Y2 antag 22*, NPY1 pot ag -79, NPY2 pot ag -22 and NPY Y1 blocker 34*.
`CC(=O)c1cc(C(C)=O)c(C)[n+](C)c1C` gave NPY1 pot ag 2 and NPY2 pot ag 14.
For CCCCn1c(C)c(C(=O)OCC)c2c(CN3CCOCC3)c(O)ccc21 the results were NPY-Y2 antag 34*, NPY1 pot ag -59, NPY2 pot ag -32 and NPY Y1 blocker 33*.
`C(CCc1nn[nH]n1)CCc1nn[nH]n1` gave NPY-Y2 antag 0, NPY1 pot ag -15, NPY2 pot ag 10 and NPY Y1 blocker 0.
Screening COc1ccc(C)cc1NC(=O)c1c(C)nn(Cc2ccccc2)c1Cl returned NPY-Y2 antag 21*, NPY1 pot ag -24, NPY2 pot ag -19 and NPY Y1 blocker 20*.
For CN[C@H]1C[C@H]2O[C@@](C)([C@H]1OC)n1c3ccccc3c3c4c(c5c6ccccc6n2c5c31)C(=O)NC4 the results were NPY-Y2 antag 30*, NPY1 pot ag -57, NPY2 pot ag 16 and NPY Y1 blocker 54*.
For Cc1cc(C)n2nc(SC(C)C(=O)N3CCC4(CC3)OCCO4)nc2n1 (stereo unspecified) the results were NPY-Y2 antag 1, NPY1 pot ag 73*, NPY2 pot ag 99* and NPY Y1 blocker -2.
CCNC(=O)C1OC(n2cnc3c(N)ncnc32)C(O)C1O (stereo unspecified) was read as NPY-Y2 antag 138*, NPY1 pot ag -98, NPY2 pot ag -25 and NPY Y1 blocker 127*.
Screening Cc1ccc(-c2nn(Cc3ccccc3)cc2C=O)cc1C returned NPY-Y2 antag 1, NPY1 pot ag 36, NPY2 pot ag 7 and NPY Y1 blocker 0.
For CC12CC[C@H]3[C@@H](CCC4(O)C[C@H](O)CCC34/C=N/NC(=O)c3ccccc3Cl)C1(O)CCC2C1=CC(=O)OC1 (stereo partly specified) the results were NPY1 pot ag -13 and NPY2 pot ag -38.
`C=C[C@@H]1C[C@@]1(C)[C@@H](NP(=O)(c1ccccc1)c1ccccc1)c1ccccc1` gave NPY-Y2 antag 23*, NPY1 pot ag -34, NPY2 pot ag -6 and NPY Y1 blocker 38*.
Screening CCN1CCN(Cc2cc(C(C)(C)C)c(O)c(C(C)(C)C)c2)CC1 returned NPY-Y2 antag 3, NPY1 pot ag 68*, NPY2 pot ag 62* and NPY Y1 blocker -6.
`C1=C(c2c[nH]c3ccccc23)CCNC1` gave NPY-Y2 antag 1, NPY1 pot ag 8, NPY2 pot ag 12 and NPY Y1 blocker 0.
C[C@H]1O[C@@H](O[C@H]2[C@@H](O)C[C@H](O[C@H]3[C@@H](O)C[C@H](O[C@H]4CC[C@@]5(C)[C@H](CC[C@@H]6[C@@H]5CC[C@]5(C)[C@@H](C7=CC(=O)OC7)CC[C@]65O)C4)O[C@@H]3C)O[C@@H]2C)C[C@H](O)[C@@H]1O was read as NPY-Y2 antag 45*, NPY1 pot ag -82, NPY2 pot ag -18 and NPY Y1 blocker 51*.
Screening CN(C(=O)CNC(=O)OCc1ccccc1)c1ccc(Br)cc1C(=O)c1ccccc1Cl returned NPY-Y2 antag 18*, NPY1 pot ag -41, NPY2 pot ag -19 and NPY Y1 blocker 23*.
